# Screens as filed in PubChem.
# Rin1 Abl inh: blocks binding of human Rin1 to Abl; TR-FRET Rin1/Abl binding, biochemical; 0.4% of 360,000 active; inhibition, % at 7.35 µM; in the data active = inhibition above about 5%, passing the limit was not always enough
# Target sequence (P00519 whole entry, looked up): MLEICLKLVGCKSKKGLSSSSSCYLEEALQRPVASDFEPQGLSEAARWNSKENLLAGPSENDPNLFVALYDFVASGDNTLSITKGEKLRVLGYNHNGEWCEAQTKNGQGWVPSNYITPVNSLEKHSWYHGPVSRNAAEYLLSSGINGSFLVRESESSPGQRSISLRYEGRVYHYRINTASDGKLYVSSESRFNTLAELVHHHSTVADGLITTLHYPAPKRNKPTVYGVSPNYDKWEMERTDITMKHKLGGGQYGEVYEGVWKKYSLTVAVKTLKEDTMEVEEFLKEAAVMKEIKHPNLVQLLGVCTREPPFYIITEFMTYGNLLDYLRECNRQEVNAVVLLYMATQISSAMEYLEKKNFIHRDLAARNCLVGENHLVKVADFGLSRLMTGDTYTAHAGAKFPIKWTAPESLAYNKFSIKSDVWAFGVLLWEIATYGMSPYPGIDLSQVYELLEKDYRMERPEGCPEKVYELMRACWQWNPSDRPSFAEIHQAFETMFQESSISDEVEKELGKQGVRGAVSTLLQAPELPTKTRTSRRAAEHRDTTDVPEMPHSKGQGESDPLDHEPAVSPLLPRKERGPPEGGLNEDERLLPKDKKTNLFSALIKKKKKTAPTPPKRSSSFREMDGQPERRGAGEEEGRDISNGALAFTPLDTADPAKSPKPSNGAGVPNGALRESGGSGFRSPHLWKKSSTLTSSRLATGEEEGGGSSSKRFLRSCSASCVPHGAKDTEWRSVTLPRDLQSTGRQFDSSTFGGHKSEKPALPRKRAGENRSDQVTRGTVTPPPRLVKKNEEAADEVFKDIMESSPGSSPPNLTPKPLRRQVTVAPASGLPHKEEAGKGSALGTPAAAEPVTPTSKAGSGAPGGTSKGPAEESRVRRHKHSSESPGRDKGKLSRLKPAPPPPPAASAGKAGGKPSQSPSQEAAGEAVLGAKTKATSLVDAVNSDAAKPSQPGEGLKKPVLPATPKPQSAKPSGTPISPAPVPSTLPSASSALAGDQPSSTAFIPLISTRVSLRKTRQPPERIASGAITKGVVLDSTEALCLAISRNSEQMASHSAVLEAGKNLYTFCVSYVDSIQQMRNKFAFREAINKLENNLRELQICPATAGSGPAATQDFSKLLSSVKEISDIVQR
# Target sequence (Q13671 whole entry, looked up): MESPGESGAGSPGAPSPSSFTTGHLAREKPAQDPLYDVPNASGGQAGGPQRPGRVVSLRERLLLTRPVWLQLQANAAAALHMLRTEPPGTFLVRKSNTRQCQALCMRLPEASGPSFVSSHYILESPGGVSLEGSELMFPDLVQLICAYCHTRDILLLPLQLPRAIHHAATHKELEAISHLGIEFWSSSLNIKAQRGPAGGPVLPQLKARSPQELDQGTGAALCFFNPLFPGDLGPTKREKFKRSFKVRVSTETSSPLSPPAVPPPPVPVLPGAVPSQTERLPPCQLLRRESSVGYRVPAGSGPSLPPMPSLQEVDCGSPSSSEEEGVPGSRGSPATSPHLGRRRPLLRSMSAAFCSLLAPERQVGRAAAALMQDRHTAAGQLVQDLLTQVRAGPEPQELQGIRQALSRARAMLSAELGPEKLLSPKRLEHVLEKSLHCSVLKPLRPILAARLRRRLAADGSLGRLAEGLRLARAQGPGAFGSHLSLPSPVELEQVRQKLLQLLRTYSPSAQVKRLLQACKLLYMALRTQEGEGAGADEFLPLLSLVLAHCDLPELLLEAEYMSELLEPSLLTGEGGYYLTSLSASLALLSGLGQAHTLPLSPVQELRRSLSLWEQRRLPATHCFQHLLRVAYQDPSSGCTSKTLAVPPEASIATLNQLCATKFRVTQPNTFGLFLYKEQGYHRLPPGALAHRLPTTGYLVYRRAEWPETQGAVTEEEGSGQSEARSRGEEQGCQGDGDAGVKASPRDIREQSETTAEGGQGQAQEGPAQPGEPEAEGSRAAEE
# PKA-R2B activ: activates the human PKA-R2B holoenzyme complex; PKA-R2B holoenzyme dissociation, Cy5-IP20 fluorescence polarization; R2B truncated from residue 108, S112A mutant; 0% DMSO only, 100% 113 µM cGMP; activation, % at 11.4 µM; 0.079% of 340,000 active;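 active = activation above a cutoff set at the mean over all compounds plus 3 SD, cut at about 18% in these data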;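 also: higher means more holoenzyme dissociation and a rise in polarization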
# UCH37 inh: human UCH37 deubiquitinating enzyme inhibition | inhibition, % (concentration not given with the values) | 0.33% of 330,000 active | purified proteasome/UCH37, Ub-AMC cleavage fluorescence | AID 588478 | Q9Y5K5;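 active = mean inhibition over replicate wells above about 20%, limit read from the data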;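 also: 0% = compound-free wells with enzyme and 100% = wells lacking proteasome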
#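 system = Proteasome-associated human UCH37 deubiquitinase | amount = 0.15 nM proteasome as dispensed | medium = pH 7.4 Tris-HCl (50 mM) with ovalbumin, ATP-MgCl2, DTT | incubation = 30 min preincubation with enzyme, 25 min cleavage at room temperature | detection = AMC fluorescence 355/460 nm | read-out basis = percent inhibition | controls = no-proteasome and no-compound wells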
# PKA-R1A act: activates the PKA-R1A holoenzyme complex; PKA-R1A dissociation, Cy5-IP20 fluorescence polarization; scaled: DMSO 0%, 113 µM cGMP 100%; activation, % at 11.4 µM; 0.083% of 340,000 active;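 active = percent activation above the mean of all tested compounds plus 3 SD, cut at about 19% in these data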;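 also: higher means more PKAc released from R1A so a rise in polarization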
# Rin1 Abl conf: confirmation of inhibitors of human Rin1-Abl interaction. shares compounds with Rin1 Abl inh. TR-FRET Rin1-Abl binding, purified proteins. inhibition, % at 7.35 µM. 49% of 1,300 active; in the data active = inhibition above about 6.5%
# GFP quench-1: counter-screen for Rin1-Abl inhibitors: GFP fluorescence quenchers; shares compounds with Rin1 Abl inh; inhibitors/quenchers counterscreen; inhibition, % at 6.75 µM; 8.5% of 1,300 active; AID 602125; in the data active = inhibition above about 6.5%;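 also: ABL1-eGFP fusion protein alone without its partner RIN1-SBP; 0% = protein with vehicle and 100% = wells lacking protein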
# GFP quench dose: quenches GFP in dose response, Rin1-Abl counter-screen | shares compounds with Rin1 Abl inh | GFP fluorescence interference/quenching counterscreen | IC50, µM | 230 tested, under 10 active | AID 602182;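 also: ABL1-eGFP fusion protein alone without its RIN1 binding partner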
# GFP quench-2: quenches GFP fluorescence in Rin1-Abl counterscreen. shares compounds with Rin1 Abl inh. GFP fluorescence quenching counterscreen, biochemical. IC50, µM. 25 tested, under 10 active
# * marks the source's active call; other numbers are inactive results; · = no result shown. The list is not random: actives were taken first. Their share in the collection is about 0.79%. Unless noted, no rule for the calls is given here.
SMILES,Rin1 Abl inh,PKA-R2B activ,UCH37 inh,PKA-R1A act,Rin1 Abl conf,GFP quench-1,others
O=C(CCNC(=O)Cn1ccc2ccccc2c1=O)NCCc1ccccc1Cl,3,6,-23,0,·,·,
CCc1nnc(NN=Cc2c(C)[nH]c3ccccc23)n1N,·,·,4,·,·,·,
Cn1c(=O)c2c(nc(-n3ccnc3)n2C)n(C)c1=O,4,3,-4,0,·,·,
CC(C)Oc1ccc(Cn2c(-c3ccco3)n[nH]c2=S)cc1,1,-3,0,-3,·,·,
C#CCOCCOCCOCCNc1nc(N2CCOCC2)nc(N2CCN(C(=O)[C@H](Cc3ccc(O)cc3)n3cc([C@@H](N)C(C)CC)nn3)CC2)n1 (stereo not given in full),11*,-15,1,-7,14*,0,
Cc1ccc(S(=O)(=O)N2CCN(C(=O)c3ccc(N4CCC(C)CC4)c([N+](=O)[O-])c3)CC2)cc1,3,4,4,-3,·,·,
CC(Sc1nnc(-c2ccccc2)c(-c2ccccc2)n1)C(=O)NCC1CCCO1 (stereo not given),2,-4,0,2,·,·,
COc1ccc(C(=O)NC(=S)Nc2cccnc2)cc1OC,8.9*,8,3,4,-2,-1,
CCOc1ccc(CCNC(=O)CN2C(=O)c3cccnc3Oc3ccc(Cl)cc32)cc1,26*,-2,1,-8,24*,-2,GFP quench dose=>68
O=C(Cn1[nH]c(=O)c2ccccc2c1=O)NC1CCCCCC1,1,-5,-1,5,·,·,
CCOC(=O)C1=C(C)N[C@@]2(O)c3ccccc3C(=O)[C@@]12O,3,7,18,-1,·,·,
CN(CCc1ccccc1)C(=O)c1ccc(NC(=O)Cc2cccc(NC(=O)C3CCN(C(=O)C4CCCCC4)CC3)c2)cc1,2,4,0,-4,·,·,
COc1cccc(C(=O)Nc2cccc(SC)c2)c1,6.3*,8,1,0,0,0,
Clc1ccc(NCc2cccnc2)cc1,-1,2,4,-2,·,·,
Nc1ccc2nc(SCC(=O)Nc3ccc(N4CCOCC4)c(Cl)c3)sc2c1,-3,3,3,2,·,·,
O=C(O)c1ccc2cccc(O)c2n1,3,·,·,·,·,·,
COCCn1c(C)cc(C(=O)CSc2nnc(-c3cccnc3)n2-c2ccccc2F)c1C,10*,-1,-1,-4,1,-1,
COc1cc(O)c(C(C)=O)c(CC(=O)O)c1,20*,-9,·,-7,25*,5,GFP quench dose=>67
CCN(Cc1ccccc1)c1ccc(C=NNS(=O)(=O)c2ccc(C)c([N+](=O)[O-])c2)cc1,·,·,10,·,·,·,
O=C(Cc1ccc(NC(=O)C2CCN(C(=O)C3CCCCC3)CC2)cc1)Nc1ccc(C(=O)N2CCOCC2)cc1,39*,0,1,0,44*,0,GFP quench dose=>68;GFP quench-2=>68
CC1Cc2ccccc2N1C(=O)COC(=O)/C=C/c1cccc(F)c1 (stereo not given),12*,2,2,-5,-2,-1,
COC(=O)C1CCN(C2=C(NS(=O)(=O)c3ccc(Cl)cc3)C(=O)c3ccccc3C2=O)CC1,-8,3,4,-7,·,·,
CCCc1ncc(CN2CCC(C(=O)Nc3cccc(-c4cscn4)c3)CC2)cn1,36*,-1,2,-4,19*,0,GFP quench dose=>68
Cc1cc(C)c(NC(=O)COC(=O)c2ccc([N+](=O)[O-])s2)c(C)c1,-1,-9,4,-16,·,·,
CC(C)CNC(=O)C(=O)Nc1cc2c3c(c1)CCC(=O)N3CCC2,-1,-17,5,-13,·,·,
SMILES,Rin1 Abl inh,PKA-R2B activ,UCH37 inh,PKA-R1A act,Rin1 Abl conf,GFP quench-1,others
COc1cc(C2C=C(Nc3ccccc3)C(=O)N2c2ccccc2)ccc1O (stereo not given),7.1*,-5,3,-11,-3,-1,
Cc1cccc(-n2c(N)c(-c3nc4ccccc4n3C)c3nc4ccccc4nc32)c1,12*,-10,-53,4,-3,-2,
CNC(=O)c1oc(-c2ccc(Cl)cc2)nc1C,13*,-9,6,-13,-3,0,
O=P(CCCCCCCCCP(=O)(c1ccccc1)c1ccccc1)(c1ccccc1)c1ccccc1,1,-4,3,-5,·,·,
O=C(Nc1cc(C(F)(F)F)ccc1-n1cncn1)c1ccc(F)cc1Cl,-2,-15,6,-1,·,·,
CS(=O)(=O)N(CC(=O)Nc1ccc(S(=O)(=O)N2CCOCC2)cc1)c1ccccc1Br,9.4*,0,0,-8,-3,2,
CCCCC(NC(=O)Cc1c(C)c2cc3c4c(oc3c(C)c2oc1=O)CCCC4)C(=O)O (stereo not given),-2,-2,-37,0,·,·,
NC(CO)C(=O)NNCc1ccc(O)c(O)c1O (stereo not given),37*,3,7,6,29*,6,
CCOC(=O)c1ccc(NC(=O)Nc2ccc(OC)c(OC)c2)cc1,-1,-9,5,-10,·,·,
CC(C)N(CC(N)=O)C(=O)c1sc2cc(F)ccc2c1Cl,7.0*,-1,3,-4,0,1,
CC(C)(C)OC(=O)N1Cc2ccccc2C[C@H]1C(=O)NCC(=O)NC1CCCC1,-1,-5,1,5,·,·,
COc1ccc(C)cc1N=Nc1ccc(O)c2ncccc12,9.0*,5,7,2,11*,7.0*,
CSc1ccc(NC(=O)N2CCC(C(=O)c3ccc(F)cc3)CC2)cc1,7.4*,5,1,-3,-1,0,
CC(=O)c1ccc(NC(=O)/C(=C\c2ccccc2)NC(=O)/C=C/c2ccccc2)cc1,-1,-8,1,-5,·,·,
Oc1ccc(/C=N/N(c2ccccc2)c2ccccc2)c(O)c1O,10*,0,·,-4,6,4,
CC1(C)CC(n2c(NCCO)nc3c(c2=O)C2(CCCC2)Cc2ccccc2-3)CCO1 (stereo not given),0,-13,-92,-9,·,·,
CN1CCN(Cc2oc(CO)cc(=O)c2O)CC1,12*,4,4,-2,-1,-1,
COC(=O)c1ccc(C23CC4(C2)[C@H](CN(C)[C@@H]4c2ccccc2)C3c2ccccc2)cc1 (stereo not given in full),3,-6,1,-6,·,·,
Cn1c(=O)c2c(nc(-n3ccnc3)n2Cc2ccc(Cl)cc2Cl)n(C)c1=O,72*,5,6,1,68*,0,GFP quench dose=>68;GFP quench-2=>68
Cc1[nH]c(=O)[nH]c1C(=O)CCCCC(=O)OCC(=O)Nc1ccccn1,90*,-5,2,2,97*,-1,
Cc1cc(=O)oc2cc(OCC3CC(c4ccccc4)=NO3)ccc12 (stereo not given),11*,-1,-27,7,-5,-2,
O=C(C1CCCC1)N1CCN(S(=O)(=O)c2ccc(F)cc2)CC1,1,-11,4,-2,·,·,
O=C(NCc1ccccc1)c1ccccc1Br,7.8*,0,0,-4,-3,-1,
